Measured values: article PMC5551398 (Biochemistry, 2017)
Blank lines part the entries; values can stand above or below the molecule they belong to. Bridge positions count the residues as written; N and C are the ends. Primed or numbered codes have the meaning given here. Ends that are not written are not given here. Peptide text beside a SMILES is read from it. * marks the point of attachment. FITC = O=C1OC2(c3ccc(O)cc3Oc3cc(O)ccc32)c2ccc(NC(=S)*)cc21; Biotin = O=C1N[C@H]2[C@H](CS[C@H]2CCCCC(=O)*)N1; FITC′ = fluorescein isothiocyanate label; Ahx = NCCCCCC(=O)O

Key:
[1] = molecular target: T1, MBP-CTR ECD (hCTR.36-151) (Homo sapiens, UniProt P30988); assay: FP saturation peptide-binding assay, MBP-CTR ECD WT
T1 sequence (P30988 36-151): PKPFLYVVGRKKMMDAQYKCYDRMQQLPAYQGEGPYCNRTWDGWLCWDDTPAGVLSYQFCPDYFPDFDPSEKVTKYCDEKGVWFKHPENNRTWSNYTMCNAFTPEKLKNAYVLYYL
In short: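 MBP-CTR ECD was produced in HEK293S GnTI− cells and left untreated, digested with Endo H (4 µl of 500 U/µl, GlycoBuffer 3, 22°C, 30 min), or given heat-inactivated Endo H (75°C, 10 min). Digests were serially diluted (top 3 µM) and titrated against 10 nM FITC-AC413(6-25) Y25P, 1 h, dark, room temperature, HEPES pH 7.4 buffer. Anisotropy corrected for intensity quenching. Duplicate samples.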

MBP-CTR ECD = molecular target: T2, MBP-CTR ECD (Homo sapiens, UniProt P30988); assay: Competition AlphaLISA peptide-binding assay
T2 sequence (P30988 36-151): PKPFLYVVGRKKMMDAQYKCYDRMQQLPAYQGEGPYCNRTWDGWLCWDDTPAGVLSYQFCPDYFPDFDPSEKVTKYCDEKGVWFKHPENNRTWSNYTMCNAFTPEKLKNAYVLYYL
In short: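 Binding by AlphaLISA competition. MBP-CTR ECD from transfected HEK293T cells (150 nM) was mixed with 150 nM biotinylated sCT and competitor peptide. Luminescence read at 680/615 nm. Three independent experiments, duplicate samples.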

[2] = molecular target: T3, MBP-hCTR.36-151-H6 produced in HEK293T cells (human, UniProt P30988-2 36-151, complex N-glycans at N73, N125, N130); assay: AlphaScreen or HTRF
T3 sequence (looked up): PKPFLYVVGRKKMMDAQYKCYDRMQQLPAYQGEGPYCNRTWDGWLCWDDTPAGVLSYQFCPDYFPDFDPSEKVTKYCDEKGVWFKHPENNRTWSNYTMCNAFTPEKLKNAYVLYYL

[3] = molecular target: T3, MBP-hCTR.36-151-H6 produced in HEK293T …; assay: fluorescence polarisation
[4] = molecular target: T3, MBP-hCTR.36-151-H6 produced in HEK293T …; assay: AlphaScreen or HTRF; remark: listed apart in the source
[5] = molecular target: T3, MBP-hCTR.36-151-H6 produced in HEK293T …; assay: fluorescence polarisation; remark: listed apart in the source
[6] = molecular target: T4, MBP-free H6-CTR ECD (residues 32-140) (human, UniProt P30988-2 32-140); assay: ITC
T4 sequence (looked up): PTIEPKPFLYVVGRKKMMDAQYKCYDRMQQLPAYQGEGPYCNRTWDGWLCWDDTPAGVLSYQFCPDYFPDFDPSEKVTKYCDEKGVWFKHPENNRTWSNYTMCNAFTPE

[7] = molecular target: T5, MBP-CTR ECD-H6 produced in E. coli (human, UniProt P30988-2 36-151); assay: fluorescence polarisation
T5 sequence (looked up): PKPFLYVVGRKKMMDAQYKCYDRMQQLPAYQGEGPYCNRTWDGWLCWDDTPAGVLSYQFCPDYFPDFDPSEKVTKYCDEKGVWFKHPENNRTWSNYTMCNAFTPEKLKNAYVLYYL

[8] = molecular target: T6, MBP-hCTR.36-151-H6 produced in HEK293S GnTI- cells (human, UniProt P30988-2 36-151, core N-glycans (Man5GlcNAc2) at N73, N125, N130); assay: fluorescence polarisation
T6 sequence (looked up): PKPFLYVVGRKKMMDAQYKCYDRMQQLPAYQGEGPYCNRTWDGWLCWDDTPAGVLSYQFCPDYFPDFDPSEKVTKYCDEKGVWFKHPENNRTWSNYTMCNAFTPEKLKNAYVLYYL

[9] = molecular target: T3, MBP-hCTR.36-151-H6 produced in HEK293T …; assay: fluorescence polarisation; remark: listed apart in the source
[10] = molecular target: T3, MBP-hCTR.36-151-H6 produced in HEK293T …; assay: fluorescence polarisation; remark: listed apart in the source
[11] = molecular target: T7, MBP-RAMP2-(GS)5-CTR ECD-H6 produced in E. coli (human, UniProt O60895 55-140; P30988-2 36-151); assay: fluorescence polarisation
T7 chain: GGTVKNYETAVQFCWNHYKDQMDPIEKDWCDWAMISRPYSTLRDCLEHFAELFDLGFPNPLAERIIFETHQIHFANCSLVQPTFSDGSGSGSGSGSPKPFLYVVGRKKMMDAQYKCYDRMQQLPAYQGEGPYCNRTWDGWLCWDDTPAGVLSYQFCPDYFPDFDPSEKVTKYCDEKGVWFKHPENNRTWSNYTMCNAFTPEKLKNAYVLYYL

Molecule: CC(C)C[C@H](NC(=O)[C@H](CCCNC(=N)N)NC(=O)[C@@H](NC(=O)[C@H](CC(C)C)NC(=O)[C@H](Cc1ccccc1)NC(=O)[C@H](CC(N)=O)NC(=O)[C@H](C)NC(=O)CCCCCNC(=S)Nc1ccc2c(c1)C(=O)OC21c2ccc(O)cc2Oc2cc(O)ccc21)C(C)C)C(=O)N[C@@H](CCC(N)=O)C(=O)N[C@H](C(=O)N[C@@H](Cc1ccc(O)cc1)C(=O)N1CCC[C@H]1C(=O)N[C@@H](CCCNC(=N)N)C(=O)N[C@H](C(=O)N[C@@H](CC(N)=O)C(=O)N[C@H](C(=O)NCC(=O)N[C@@H](C)C(=O)N[C@@H](CC(N)=O)C(=O)N[C@H](C(=O)N1CCC[C@H]1C(N)=O)[C@@H](C)O)C(C)C)[C@@H](C)O)[C@@H](C)O [FITC-AC413(6-25) Y25P] ({FITC-Ahx}-ANFLVRLQTYPRTNVGANTP-NH2)
Kd [1]: 115 nM | IC50 (MBP-CTR ECD): 47.9 nM

Molecule: ANFLVRLQTYPRTNVGANTP-NH2 [AC413(6-25) Y25P, reference compound]
IC50 (MBP-CTR ECD): 708 nM

Molecule: ANFLVRLQTYPRTNVGANTP-NH2 [AC413(6-25) Y25P]
Ki [3]: 631 nM | pIC50 [4]: 6.15 | pKI [5]: 6.2

Molecule: {FITC′-Ahx}-ANFLVRLQTYPRTNVGANTP-NH2 [FITC-Ahx (aminohexanoic acid)-AC413(6-25) Y25P]
pKD [9]: 6.94 | Kd [10]: 115 nM | pIC50 [4]: 7.32 | IC50 [2]: 47.9 nM

Next, values leading:

binding result [2]: binds
B1: Biotin-sCT C1A/C7A (peptide)
peptide: Biotin-ASNLSTAVLGKLSQELHKLQTYPRTNTGSGTP-NH2
SMILES: CC(C)C[C@H](NC(=O)[C@H](CCCCN)NC(=O)CNC(=O)[C@H](CC(C)C)NC(=O)[C@@H](NC(=O)[C@H](C)NC(=O)[C@@H](NC(=O)[C@H](CO)NC(=O)[C@H](CC(C)C)NC(=O)[C@H](CC(N)=O)NC(=O)[C@H](CO)NC(=O)[C@H](C)NC(=O)CCCC[C@@H]1SC[C@@H]2NC(=O)N[C@@H]21)[C@@H](C)O)C(C)C)C(=O)N[C@@H](CO)C(=O)N[C@@H](CCC(N)=O)C(=O)N[C@@H](CCC(=O)O)C(=O)N[C@@H](CC(C)C)C(=O)N[C@@H](Cc1c[nH]cn1)C(=O)N[C@@H](CCCCN)C(=O)N[C@@H](CC(C)C)C(=O)N[C@@H](CCC(N)=O)C(=O)N[C@H](C(=O)N[C@@H](Cc1ccc(O)cc1)C(=O)N1CCC[C@H]1C(=O)N[C@@H](CCCNC(=N)N)C(=O)N[C@H](C(=O)N[C@@H](CC(N)=O)C(=O)N[C@H](C(=O)NCC(=O)N[C@@H](CO)C(=O)NCC(=O)N[C@H](C(=O)N1CCC[C@H]1C(N)=O)[C@@H](C)O)[C@@H](C)O)[C@@H](C)O)[C@@H](C)O

Kd [6]: 35000 nM
Molecule: CSNLSTCVLGKLSQELHKLQTYPRTNTGSGTP-NH2 (disulfide 1-7) [sCT(1-32)]

Ki [3]: ~3000 nM | Ki [7]: ~25000 nM | Ki [8]: ~3000 nM | Kd [6]: 16000 nM | dH [6]: -24.2 kcal/mol | stoichiometry N [6]: 1.17
Molecule: VLGKLSQELHKLQTYPRTNTGSGTP-NH2 [sCT(8-32)]

Kd [11]: 4570 nM
Molecule: {FITC-Ahx}-ANFLVRLQTYPRTNVGANTY-NH2 [FITC-Ahx-AC413(6-25)]
